# Bioassay records as filed in PubChem BioAssay.
# The list is not random: actives were taken first. Their share in the collection is about 3.5%.
# RAM network inh: inhibitors of the yeast RAM network, primary screen, dse1pr::URA3 reporter, 5-FOA selection | 190,000 compounds, 1.8% hits | S. cerevisiae dse1pr::URA3 reporter, 5-FOA growth OD615, 2 d; analog-sensitive cbk1-as2 kinase mutant strain | inhibition, % at 50 µM;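 active = inhibition above a set limit, 3 SD over mean compound inhibition, cut at about 8.4% in these data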;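 also: 0% = DMSO-only wells with no growth and 100% = 10 µM 1-NA-PP1 full growth; inhibition rescues growth on 5-FOA so higher OD means more RAM inhibition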
# b-catenin transl: modulators of beta-catenin nuclear translocation, primary screen, imaging, HeLa cells, immunofluorescence, high-content; nuclear translocation activity, % at 5 µM; 190,000 compounds, 0.3% hits; AID 1665, 2009;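 active = nuclear translocation activity above 50% at 5 µM, with a well cell count of 50 or more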;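 also: per-cell ratio of nuclear to cytoplasmic median beta-catenin stain intensity; plate controls were DMSO negative control for no effect and GSK-3 inhibitor IX positive control for full effect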
#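 Test system: human HeLa cells, native beta-catenin. Compound dosing: 5 µM primary single dose, 0.1% DMSO, 0.02–20 µM confirmation series. Incubation: compound exposure 24 h at 37°C. Detection: beta-catenin immunostaining with DAPI counterstain, 20x imaging, 6 fields/well. Read-out basis: Nuclear/cytoplasmic beta-catenin signal ratio, % activation.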
# BB579 growth dn: growth inhibitors of yeast BB579 in restrictive medium, primary screen, yeast lifespan-shortening project, S. cerevisiae; OD615, 48 h; 140,000 compounds, 0.51% hits; inhibition, % at 10 µM;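 active = inhibition above a set limit, 3 SD over the mean compound inhibition, cut at about 44% in these data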
#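 System: DeaD yeast strain BB579; buffer or medium: CSMM-D dextrose restrictive medium; technique: OD at 615 nm; schedule: 4 h cell preincubation, 48 h compound exposure, 30 °C humidified; doses: single 10 µM dose; controls: amphotericin B 10 µg/mL, positive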
# MT stabilize HCS: microtubule stabilizers in HeLa cells, primary screen, imaging, high-content imaging; HeLa tubulin immunostaining HCS, 24 h; share of cells brighter than vehicle mean+2SD; % tubulin-high responders, % at 10 µM; 200,000 compounds, 0.83% hits; AID 2205, 2009;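 active = plate Z-score above 3 for both tubulin-high and condensed-nucleus cell shares, with cell loss under 80%, at 10 µM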;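 also: anti alpha tubulin signal scored within the nucleus-defined area of each cell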
# HMGR II inh: inhibitors of E. faecalis class II HMGR, primary screen, biochemical, Enterococcus faecalis; inhibition, % at 10 µM; 190,000 compounds, 0.41% hits; HMG-CoA reductase (Enterococcus faecalis, mvaE); purified E. faecalis HMGR, NADPH absorbance 340 nm kinetic;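 active = inhibition above a set limit, the median over all tested compounds plus 3 SD, cut at about 9.5% in these data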;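 also: enzyme runs in reverse so mevalonate oxidation gives rising NADPH absorbance; 0% = complete reaction with DMSO and 100% = background rate lacking mevalonate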
# Yeast lifespan up: compounds extending yeast replicative lifespan, primary screen, S. cerevisiae, OD615 | inhibition of the nicotinamide effect, % at 10 µM | S. cerevisiae growth with nicotinamide; deaD strain in restrictive glucose medium | AID 775, 2007 | 130,000 compounds, 0.68% hits;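 active = inhibition above a set limit, placed 3 SD over the median of all compounds, cut at about 26% in these data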;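 also: 0% = nicotinamide-treated wells and 100% = cells grown without nicotinamide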
#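 System: Modified budding yeast, DeaD strain | Buffer or medium: Restrictive glucose medium | Also added: 1.5 mM nicotinamide | Doses: 10 µM single point, 0.25% DMSO | Schedule: 48 h compound exposure at 30 °C, humidified | Detection: Absorbance at 615 nm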
# * = called active by the depositor; / = no result given.
SMILES,RAM network inh,b-catenin transl,BB579 growth dn,MT stabilize HCS,HMGR II inh,Yeast lifespan up
Oc1c(Br)cc(Br)cc1/C=N/c1nc2c(s1)CCCC2,-1,/,99*,4,-4,-15
CC(C)NS(=O)(=O)c1ccc(CCC(=O)Nc2cc(Cl)ccc2Oc2ccccc2)cc1,8.8*,-1,-10,2,0,-8
CC1(C)CC(=O)C(C(C2=C(O)CC(C)(C)CC2=O)c2ccc(Br)s2)C(=O)C1 (stereo not drawn),-1,/,-8,2,6,30*
O=[N+]([O-])c1cc(Cc2ccccc2)cc(C=Nc2ccc(N3CCOCC3)cc2)c1O,0,-2,100*,2,-4,-10
CCCCOc1ccc(NC(=S)Nc2cc(C)nc(SCCCC)n2)cc1,9.6*,-1,-29,4,-5,20
CC1Cc2ccccc2N1C(=O)c1ccc2snnc2c1 (stereo not drawn),1,-6,-36,4,1,-12
O=C(Nc1ccc(F)cc1)OCCOc1ccc(Br)cc1,/,0,/,/,/,/
COc1ccc(O)c(C(=O)CC(=O)c2ccc(F)cc2)c1,0,/,-2,18,2,-22
O=C(CN1C(=O)NC(Cc2ccccc2)C1=O)Nc1ccc(F)cc1 (stereo not drawn),2,2,-24,2,-1,/
O=[N+]([O-])c1cc(CN2CCN(c3cccc(C(F)(F)F)c3)CC2)c2cccnc2c1O,-1,0,/,3,2,/
CCc1ccc(CN(C)C(=O)c2cc(COc3c(F)cccc3F)on2)cc1,9.4*,0,/,4,1,/
Cc1ccc(OCC(O)CN2C(=O)NC(C)(C)C2=O)cc1 (stereo not drawn),0,-2,-5,3,14*,/
C/C(=N\NC(=O)CSc1nc(C)[nH]c1[N+](=O)[O-])c1ccc(F)cc1,/,-5,/,/,/,/
CCOc1ccccc1C(=O)N1CCN(c2ccc(C(F)(F)F)cn2)CC1,1,-1,/,2,-7,/
COC(=O)c1ccc(C)c(NS(=O)(=O)c2ccc3c(c2)OCCO3)c1,0,7,-63,21*,1,-8
O=C(Cc1cccc2ccccc12)Nc1ccc(OC(F)F)c(Cl)c1,7,0,-43,3,-2,4
COC(=O)c1ccc(COC(=O)CCc2nc(-c3ccccc3)c(-c3ccccc3)o2)cc1,11*,/,-37,1,1,-12
CN(C)c1ccc(N=Nc2ccc(S(=O)(=O)O)cc2)c2ccccc12,10*,-1,/,3,-1,/
Cc1cccc2c1N(CCCOc1ccc(C(C)(C)C)cc1)C(=O)C2=O,11*,/,-21,5,-2,4
CCOCC(=O)Nc1cc(Cl)c(OC)cc1OC,1,1,/,2,1,/
Cc1ccc(S(=O)(=O)N(CC(=O)N=Nc2c(O)[nH]c3ccccc23)c2ccc(C)c(C)c2)cc1,3,18,-54,20*,-5,9
CCN(CC)S(=O)(=O)c1ccc(C(=O)NCCSc2c[nH]c3ccccc23)cc1,8.7*,4,-23,4,-4,0
CCOC(=O)c1c(-c2cccc([N+](=O)[O-])c2)csc1NC(=O)C1CCCCC1,8.6*,-1,-31,1,-1,/
CC(C)(C)NC(=O)CSc1nc(-c2ccccc2)c(-c2ccccc2)[nH]1,6,-1,-73,15*,1,0
CCOC(=O)c1cccc(NC(=O)CSc2nnnn2C)c1,1,-1,-39,6,1,-17
SMILES,RAM network inh,b-catenin transl,BB579 growth dn,MT stabilize HCS,HMGR II inh,Yeast lifespan up
CC(C(=O)Nc1cccc(S(=O)(=O)N2CCOCC2)c1)N1CCN(c2ccc(F)cc2)CC1 (stereo not drawn),0,1,/,1,0,/
Nn1c(-c2cccs2)nc2sc3c(c2c1=O)CCCC3,9.0*,1,-11,2,-5,-26
Cc1ccccc1-n1cnc2c(sc3nc(N4CCOCC4)c4c(c32)CCCC4)c1=O,/,-3,/,/,/,/
CS(=O)(=O)N1CCc2cc(S(=O)(=O)N3CCCCC3)ccc21,1,0,/,2,16*,/
Cc1ccn2cc(-c3ccc(NC(=O)c4ccco4)cc3)nc2c1,1,1,-15,6,-6,-7
Cc1cccc(NC(=O)CSc2nc3[nH]ncc3c(=O)[nH]2)c1C,11*,-2,-29,5,4,2
CN(CC1CCOCC1)C(=O)CC1C(=O)NCCN1CC1CCCCC1 (stereo not drawn),1,0,/,5,-1,/
Cc1ccc(CNC(=O)c2ccc(Cn3nc(C)c(Cl)c3C)o2)cc1,-1,1,99*,5,-1,-12
COc1ccc(S(=O)(=O)N2c3ccccc3OCC2c2ccccc2)cc1 (stereo not drawn),6,1,-20,23*,1,-15
O=c1cc2c(=O)oc3cc(O)c(O)oc3c2c(O)c1O,/,-3,/,/,/,/
COc1ccc(C(=O)N/C(=C\c2ccco2)C(=O)NC2CCS(=O)(=O)C2)cc1 (stereo not drawn),0,/,/,3,-4,/
Cc1ccc(SCc2ccc(C(=O)Nc3cccc([N+](=O)[O-])c3)cc2)cc1,9.6*,-1,-35,1,-5,-8
O=S(=O)(Nc1ccc(O)c(Sc2nc3ccccc3s2)c1)c1ccc(F)cc1,8.9*,-5,-54,2,0,9
CC(C)c1nnc(NC(=O)c2c(O)c3cccc4c3n(c2=O)CCC4)s1,0,1,-33,4,0,40*
COc1ccc(S(=O)(=O)N2CCCCC2)cc1C(C)C,10*,/,-24,4,-4,5
CCOC(=O)Cc1nn(Cc2ccccc2)c(=O)c2ccccc12,-1,-2,/,2,14*,/
O=C(NCc1ccc2c(c1)OCO2)c1ccc(NS(=O)(=O)c2ccc3c(c2)OCCO3)cc1,8.5*,5,-24,3,1,-5
CCc1ccc2c(c1)C1(SC(NC(C)=O)=NN1C(C)=O)C(=O)N2CC (stereo not drawn),1,0,/,4,-1,/
CCOC(=O)c1c(CN2CCOCC2)n(-c2ccccc2)c2cc(Br)c(OC)cc12,1,3,-38,2,0,-12
CC(=O)c1ccc(N=c2scc(C)n2C(C)C)cc1,4,-1,/,1,-6,/
COc1ccc(CN2CCCC(C(=O)c3cccc(OC(C)C)c3)C2)cc1Cn1cccn1 (stereo not drawn),-2,1,/,2,7,/
NC(=S)NN=C1c2cc(S(=O)(=O)N3CCOCC3)ccc2-c2ccc(S(=O)(=O)N3CCOCC3)cc21,9.9*,0,-16,5,1,4
Clc1ccc(CCNc2nc3ccccc3s2)cc1,2,-2,68*,4,2,-27
CN(C(=O)CSc1cc(C(=O)c2nccn2C)c2ccccc2n1)c1ccccc1,/,0,/,/,/,/
c1csc(-c2nnc(N3CCOCC3)c3ccccc23)c1,1,-1,/,2,11*,/
